Measured values as given in ChEMBL document CHEMBL1135605, “Preparation and characterization of platinum(II) and (IV) complexes of 1,3-diaminepropane and 1,4-diaminebutane: circumvention of cisplatin resistance and DNA interstrand cross-link formation in CH1cisR ovarian tumor cells” (J Med Chem, 2002).

Legend:
CH1 [1] = assay: Compound was evaluated against human Ovarian carcinoma cell line CH1; format: functional, cell-based
In short: (§1)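 MTT cell survival assay. Compounds dissolved in 10 mM NaClO4 in distilled water, with 1 mg/mL stocks freshly prepared. Final concentrations 0–200 μM added to the cultures. Survival read 24 h later by absorbance at 520 nm. IC50 (concentration giving 50% cell killing) taken from % survival vs concentration curves. Run in quadruplicate.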

A2780 [2] = assay: Compound was evaluated against human Ovarian carcinoma cell line A2780; format: functional, cell-based; in short: as §1
PAM212 [3] = assay: Compound was evaluated against transformed murine keratinocytes Pam 212-ras cell line; format: functional, cell-based, Mus musculus; in short: as §1
PAM212 [4] = assay: Compound was evaluated against normal Pam 212 cell line; format: functional, cell-based, Mus musculus; in short: as §1
CH1 [5] = assay: Compound was evaluated against human Ovarian carcinoma cell line CH1cisR; format: functional, cell-based; in short: as §1
A2780 [6] = assay: Compound was evaluated against human Ovarian carcinoma cell line A2780cisR; format: functional, cell-based; in short: as §1

| Substance | IC50 (CH1 [1]) [µM] | IC50 (A2780 [2]) [µM] | IC50 (PAM212 [3]) [µM] | IC50 (CH1 [5]) [µM] | IC50 (A2780 [6]) [µM] | IC50 (PAM212 [4]) [µM] |
| --- | --- | --- | --- | --- | --- | --- |
| Cis-[Pt(1,3-diaminepropane)2(O-Glutarate)2] | > 200 | > 200 | > 200 | > 200 | > 200 | > 200 |
| Cis-[Pt(1,3-diaminebutane)2(OH)2] 1,1-cyclobutanedicarboxylate | > 200 | > 200 | > 200 | > 200 | > 200 | > 200 |
| Cis-[Pt(1,3-diaminepropane)2(OH)2] 1,1-cyclobutanedicarboxylate | > 200 | > 200 | > 200 | > 200 | > 200 | > 200 |
| Cis-[Pt(1,3-diaminebutane)2] 1,1-cyclobutanedicarboxylate | > 200 | > 200 | > 200 | > 200 | > 200 | > 200 |
| Cis-[Pt(1,3-diaminepropane)2] 1,1-cyclobutanedicarboxylate | > 200 | > 200 | > 200 | > 200 | > 200 | > 200 |
| Cis-[Pt(1,3-diaminebutane)2(O-Succinate)2] | > 200 | > 200 | > 200 | > 200 | > 200 | > 200 |
| CISPLATIN | 6 | 2 | 72 | 25 | 36 | 44 |
| Cis-[Pt(1,3-diaminepropane)2(O-Succinate)2] | > 200 | > 200 | > 200 | > 200 | > 200 | > 200 |

More lines, main results first:

| IC50 (CH1 [1]) [µM] | IC50 (A2780 [2]) [µM] | IC50 (PAM212 [3]) [µM] | IC50 (CH1 [5]) [µM] | IC50 (A2780 [6]) [µM] | Substance | IC50 (PAM212 [4]) [µM] |
| --- | --- | --- | --- | --- | --- | --- |
| 4.5 | 0.3 | 64 | 8 | 1 | Cis-[Pt(1,3-diaminepropane) 1,1-cyclobutanedicarboxylate] | 85 |
| 3.3 | 0.32 | 42 | 6 | 0.74 | Cis-[Pt(1,3-diaminebutane) 1,1-cyclobutanedicarboxylate] | 100 |
| > 200 | > 200 | > 200 | > 200 | > 200 | Cis-[Pt(1,3-diaminepropane)2(O-Maleate)2] | > 200 |
| 52 | 18 | > 200 | 185 | 178 | CARBOPLATIN | > 200 |
